{"source": "ChEMBL document CHEMBL1926538", "about": "“3,5-Disubstituted-thiazolidine-2,4-dione analogs as anticancer agents: design, synthesis and biological characterization” (Eur J Med Chem, 2012)", "key": {"[1]": {"system": "U-937", "experiment": "Cell cycle arrest in human U937 cells assessed as decrease in G2/M-phase population at 10 uM after 24 hrs by propidium iodide staining-based flow cytometric analysis", "format": "functional", "in_short": "(§1)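 Cells cultured in RPMI 1640 with 10% FBS and treated 24 h at the indicated concentrations. Stained with propidium iodide for 4 h at 4 °C in the dark. Flow cytometry gave the percentage of cells in G₀/G₁, S, G₂/M and sub-G₁ phases.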"}, "[2]": {"molecular_target": "Tyrosine-protein kinase Lck (Homo sapiens) (UniProt P06239)", "experiment": "Inhibition of LCK at 10 uM"}, "[3]": {"system": "U-937", "experiment": "Induction of apoptosis in human U937 cells assessed as necrotic cells at 10 uM after 3 hrs by annexinV-propidium iodide staining-based flow cytometric analysis (reference value: 2.3%)", "format": "functional"}, "[4]": {"system": "U-937", "experiment": "Cell cycle arrest in human U937 cells assessed as sub-diploid apoptotic fraction at 10 uM after 24 hrs by propidium iodide staining-based flow cytometric analysis", "format": "functional", "in_short": "as §1"}, "[5]": {"experiment": "Induction of apoptosis in human M12 cells assessed as viable cells at 20 uM after 24 hrs by annexinV-propidium iodide staining-based flow cytometric analysis (reference value: 80.18%)", "format": "functional", "conditions": "M12, 24 h, read-out: Activity"}, "[6]": {"system": "U-937", "experiment": "Cell cycle arrest in human U937 cells assessed as decrease in G1/G0-phase population at 10 uM after 24 hrs by propidium iodide staining-based flow cytometric analysis", "format": "functional", "in_short": "as §1"}, "[7]": {"molecular_target": "RAF proto-oncogene serine/threonine-protein kinase (Homo sapiens) (UniProt P04049)", "sequence (P04049 whole entry)": "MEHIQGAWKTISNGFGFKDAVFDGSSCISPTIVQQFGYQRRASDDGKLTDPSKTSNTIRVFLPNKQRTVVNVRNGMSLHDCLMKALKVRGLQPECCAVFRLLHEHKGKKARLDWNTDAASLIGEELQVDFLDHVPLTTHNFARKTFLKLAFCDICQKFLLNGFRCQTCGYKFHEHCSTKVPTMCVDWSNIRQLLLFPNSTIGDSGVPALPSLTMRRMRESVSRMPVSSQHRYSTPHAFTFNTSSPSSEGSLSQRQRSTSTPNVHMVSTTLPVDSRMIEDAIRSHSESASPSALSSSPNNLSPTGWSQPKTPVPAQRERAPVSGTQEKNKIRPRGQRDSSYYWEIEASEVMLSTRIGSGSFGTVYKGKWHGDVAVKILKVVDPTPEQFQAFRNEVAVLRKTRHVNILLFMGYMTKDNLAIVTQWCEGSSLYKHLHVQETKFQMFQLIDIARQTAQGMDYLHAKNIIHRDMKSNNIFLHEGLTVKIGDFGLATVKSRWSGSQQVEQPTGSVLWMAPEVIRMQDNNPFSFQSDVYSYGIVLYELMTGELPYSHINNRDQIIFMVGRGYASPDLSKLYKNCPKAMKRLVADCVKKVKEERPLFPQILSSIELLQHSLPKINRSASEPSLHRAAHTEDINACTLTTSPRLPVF", "experiment": "Inhibition of Raf-mediated ERK phosphorylation in human DU145 cells at 10 to 20 uM after 24 hrs by Western blot analysis", "format": "cell-based", "conditions": "DU-145", "in_short": "(§2)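 Cells in RPMI 1640 with 10% heat-inactivated FBS, 37 °C, 5% CO2; treated in growing medium (DU145 24 h; U937 1 h at 5 × 10⁵/mL). Lysed by sonication in SDS sample buffer with protease inhibitors plus 1 mM orthovanadate and pyrophosphate, boiled 5 min. Blots blocked in 5% milk, primary antibodies 1:1000 overnight at 4 °C, HRP secondary 1:2000, chemiluminescence; α-tubulin loading control.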"}, "[8]": {"experiment": "Inhibition of MSK2 at 10 uM"}, "[9]": {"system": "U-937", "experiment": "Induction of apoptosis in human U937 cells assessed as viable cells at 3 uM after 18 hrs by annexinV-propidium iodide staining-based flow cytometric analysis (reference value: 87.2%)", "format": "functional", "conditions": "U-937, 18 h, read-out: Activity"}, "[10]": {"molecular_target": "Serine/threonine-protein kinase Chk1 (Homo sapiens) (UniProt O14757)", "experiment": "Inhibition of CHK1 at 10 uM"}, "[11]": {"system": "U-937", "experiment": "Induction of apoptosis in human U937 cells assessed as late apoptotic cells at 10 uM after 3 hrs by annexinV-propidium iodide staining-based flow cytometric analysis (reference value: 8.6%)", "format": "functional"}, "[12]": {"molecular_target": "Rho-associated protein kinase 2 (Homo sapiens) (UniProt O75116)", "experiment": "Inhibition of ROCK2 at 10 uM"}, "[13]": {"molecular_target": "Serine/threonine-protein kinase pim-2 (Homo sapiens) (UniProt Q9P1W9)", "sequence (Q9P1W9 whole entry, looked up)": "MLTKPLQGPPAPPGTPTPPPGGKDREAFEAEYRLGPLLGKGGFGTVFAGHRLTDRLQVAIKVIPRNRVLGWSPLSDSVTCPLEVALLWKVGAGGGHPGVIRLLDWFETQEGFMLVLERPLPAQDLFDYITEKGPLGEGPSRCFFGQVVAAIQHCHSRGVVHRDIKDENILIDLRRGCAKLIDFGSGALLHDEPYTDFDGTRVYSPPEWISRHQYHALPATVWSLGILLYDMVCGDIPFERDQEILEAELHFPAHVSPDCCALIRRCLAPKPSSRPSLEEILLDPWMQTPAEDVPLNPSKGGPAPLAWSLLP", "experiment": "Inhibition of PIM2 at 10 uM"}, "[14]": {"experiment": "Induction of apoptosis in human M12 cells assessed as necrotic cells at 20 uM after 24 hrs by annexinV-propidium iodide staining-based flow cytometric analysis (reference value: 1.7%)", "format": "functional"}, "[15]": {"molecular_target": "Tyrosine-protein kinase ABL1 (Homo sapiens) (UniProt P00519)", "experiment": "Inhibition of ABL at 10 uM"}, "[16]": {"system": "U-937", "experiment": "Induction of apoptosis in human U937 cells assessed as late apoptotic cells at 10 uM after 18 hrs by annexinV-propidium iodide staining-based flow cytometric analysis (reference value: 7.8%)", "format": "functional"}, "[17]": {"molecular_target": "Tyrosine-protein kinase BTK (Homo sapiens) (UniProt Q06187)", "experiment": "Inhibition of BTK at 10 uM"}, "[18]": {"molecular_target": "Fibroblast growth factor receptor 1 (Homo sapiens) (UniProt P11362)", "experiment": "Inhibition of FGFR1 at 10 uM"}, "[19]": {"molecular_target": "Ribosomal protein S6 kinase alpha-5 (Homo sapiens) (UniProt O75582)", "sequence (O75582 whole entry, looked up)": "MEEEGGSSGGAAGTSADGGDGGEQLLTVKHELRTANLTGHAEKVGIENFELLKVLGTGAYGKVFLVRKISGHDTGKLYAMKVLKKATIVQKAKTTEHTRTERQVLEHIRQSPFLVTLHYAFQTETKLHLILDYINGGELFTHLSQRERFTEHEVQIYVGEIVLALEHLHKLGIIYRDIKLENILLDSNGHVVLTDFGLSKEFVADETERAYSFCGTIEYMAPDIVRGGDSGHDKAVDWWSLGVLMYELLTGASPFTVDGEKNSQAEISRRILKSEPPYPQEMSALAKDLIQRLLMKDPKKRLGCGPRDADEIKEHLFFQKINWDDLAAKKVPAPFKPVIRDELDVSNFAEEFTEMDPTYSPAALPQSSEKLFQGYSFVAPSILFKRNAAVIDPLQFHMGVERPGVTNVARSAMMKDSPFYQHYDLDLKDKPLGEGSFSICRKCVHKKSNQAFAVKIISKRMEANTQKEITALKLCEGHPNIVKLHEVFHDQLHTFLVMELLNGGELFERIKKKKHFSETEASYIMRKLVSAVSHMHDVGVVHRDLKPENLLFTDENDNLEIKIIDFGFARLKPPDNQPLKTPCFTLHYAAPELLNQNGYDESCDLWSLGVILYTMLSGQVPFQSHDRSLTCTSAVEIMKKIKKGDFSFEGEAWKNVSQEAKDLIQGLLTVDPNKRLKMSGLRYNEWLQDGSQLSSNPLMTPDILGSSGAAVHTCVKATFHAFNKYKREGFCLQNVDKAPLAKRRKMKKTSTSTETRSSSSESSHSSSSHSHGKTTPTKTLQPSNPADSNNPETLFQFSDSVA", "experiment": "Inhibition of MSK1 at 10 uM"}, "[20]": {"molecular_target": "Protein kinase C zeta type (Homo sapiens) (UniProt Q05513)", "experiment": "Inhibition of PKCzeta at 10 uM"}, "[21]": {"system": "U-937", "experiment": "Induction of apoptosis in human U937 cells assessed as viable cells at 10 uM after 6 hrs by annexinV-propidium iodide staining-based flow cytometric analysis (reference value: 80.3%)", "format": "functional", "conditions": "U-937, 6 h, read-out: Activity"}, "[22]": {"system": "U-937", "experiment": "Induction of apoptosis in human U937 cells assessed as early apoptotic cells at 3 uM after 3 hrs by annexinV-propidium iodide staining-based flow cytometric analysis (reference value: 2.8%)", "format": "functional"}, "[23]": {"system": "PC-3", "experiment": "Growth inhibition of human PC3 cells after 24 hrs by MTS assay", "format": "functional, cell-based", "in_short": "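Cells in RPMI 1640 with 10% heat-inactivated FBS, seeded 2 × 10⁴ cells/well and exposed 24 h. MTS reagent added, then 1 h further incubation at 37 °C, 5% CO₂. Formazan absorbance read at 490 nm. Viability expressed as percentage of untreated controls.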"}, "[24]": {"molecular_target": "RAF proto-oncogene serine/threonine-protein kinase (Homo sapiens) (UniProt P04049)", "experiment": "Inhibition of raf-mediated ERK phosphorylation in human U937 cells at 3 uM after 1 hr by Western blot analysis", "format": "cell-based", "conditions": "U-937", "in_short": "as §2"}, "[25]": {"system": "U-937", "experiment": "Induction of apoptosis in human U937 cells assessed as early apoptotic cells at 10 uM after 6 hrs by annexinV-propidium iodide staining-based flow cytometric analysis (reference value: 4.6%)", "format": "functional"}, "[26]": {"molecular_target": "Casein kinase I isoform delta (Homo sapiens) (UniProt P48730)", "experiment": "Inhibition of Ckld at 10 uM"}, "[27]": {"molecular_target": "Serine/threonine-protein kinase PAK 2 (Homo sapiens) (UniProt Q13177)", "sequence (Q13177 whole entry)": "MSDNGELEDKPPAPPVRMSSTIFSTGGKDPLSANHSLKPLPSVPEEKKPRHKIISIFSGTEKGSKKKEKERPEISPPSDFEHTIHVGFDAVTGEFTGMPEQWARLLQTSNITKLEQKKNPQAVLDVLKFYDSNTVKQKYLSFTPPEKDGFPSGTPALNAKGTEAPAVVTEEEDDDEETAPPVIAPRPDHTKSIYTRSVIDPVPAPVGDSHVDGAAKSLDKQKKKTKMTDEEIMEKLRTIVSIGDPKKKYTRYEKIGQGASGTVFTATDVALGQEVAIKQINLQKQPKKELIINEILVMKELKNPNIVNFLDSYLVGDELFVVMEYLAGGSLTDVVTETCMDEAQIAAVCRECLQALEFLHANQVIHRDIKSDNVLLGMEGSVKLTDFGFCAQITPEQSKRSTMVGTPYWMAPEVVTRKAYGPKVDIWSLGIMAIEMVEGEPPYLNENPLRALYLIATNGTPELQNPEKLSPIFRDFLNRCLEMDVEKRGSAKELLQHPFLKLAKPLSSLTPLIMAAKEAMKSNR", "experiment": "Inhibition of PAK2 at 10 uM"}, "[28]": {"molecular_target": "5'-AMP-activated protein kinase catalytic subunit alpha-2 (Homo sapiens) (UniProt P54646)", "experiment": "Inhibition of AMPK at 10 uM"}, "[29]": {"experiment": "Inhibition of PKA at 10 uM"}, "[30]": {"system": "U-937", "experiment": "Induction of apoptosis in human U937 cells assessed as necrotic cells at 10 uM after 18 hrs by annexinV-propidium iodide staining-based flow cytometric analysis (reference value: 0.7%)", "format": "functional"}, "[31]": {"molecular_target": "Aurora kinase A (Homo sapiens) (UniProt O14965)", "experiment": "Inhibition of aurora A kinase at 10 uM"}, "[32]": {"system": "U-937", "experiment": "Induction of apoptosis in human U937 cells assessed as early apoptotic cells at 10 uM after 3 hrs by annexinV-propidium iodide staining-based flow cytometric analysis (reference value: 2.8%)", "format": "functional"}, "[33]": {"molecular_target": "Tyrosine-protein kinase Fyn (Homo sapiens) (UniProt P06241)", "experiment": "Inhibition of FYN at 10 uM"}, "[34]": {"molecular_target": "Phosphatidylinositol 4,5-bisphosphate 3-kinase catalytic subunit alpha isoform (Homo sapiens) (UniProt P42336)", "sequence (P42336 whole entry, canonical isoform)": "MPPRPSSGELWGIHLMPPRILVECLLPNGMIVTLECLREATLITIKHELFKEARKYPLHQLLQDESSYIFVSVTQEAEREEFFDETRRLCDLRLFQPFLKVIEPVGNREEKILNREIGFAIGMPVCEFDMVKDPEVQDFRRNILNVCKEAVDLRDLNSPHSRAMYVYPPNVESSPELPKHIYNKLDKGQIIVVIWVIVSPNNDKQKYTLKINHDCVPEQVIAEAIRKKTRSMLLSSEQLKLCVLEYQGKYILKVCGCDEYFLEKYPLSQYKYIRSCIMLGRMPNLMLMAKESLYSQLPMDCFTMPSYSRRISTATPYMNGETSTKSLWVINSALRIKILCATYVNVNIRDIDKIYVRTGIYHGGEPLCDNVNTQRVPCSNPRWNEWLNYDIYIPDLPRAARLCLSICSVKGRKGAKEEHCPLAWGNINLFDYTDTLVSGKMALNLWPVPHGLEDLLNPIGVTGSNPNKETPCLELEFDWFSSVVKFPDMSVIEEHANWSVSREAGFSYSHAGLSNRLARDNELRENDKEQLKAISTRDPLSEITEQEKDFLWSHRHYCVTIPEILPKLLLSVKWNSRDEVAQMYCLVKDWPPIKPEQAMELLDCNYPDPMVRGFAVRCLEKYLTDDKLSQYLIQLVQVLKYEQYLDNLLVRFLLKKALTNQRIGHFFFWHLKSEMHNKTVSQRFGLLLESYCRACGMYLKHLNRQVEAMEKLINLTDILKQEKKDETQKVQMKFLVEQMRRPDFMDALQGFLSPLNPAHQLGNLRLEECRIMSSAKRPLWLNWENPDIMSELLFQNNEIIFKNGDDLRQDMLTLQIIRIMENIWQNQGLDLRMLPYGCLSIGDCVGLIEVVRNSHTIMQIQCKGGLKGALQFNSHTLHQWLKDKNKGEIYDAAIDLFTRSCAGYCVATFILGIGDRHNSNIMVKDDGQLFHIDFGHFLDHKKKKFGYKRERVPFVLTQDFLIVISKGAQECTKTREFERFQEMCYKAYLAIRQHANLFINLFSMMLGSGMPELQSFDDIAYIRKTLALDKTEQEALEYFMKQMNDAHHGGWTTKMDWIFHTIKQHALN", "experiment": "Inhibition of PI3Kalpha at 10 uM"}, "[35]": {"molecular_target": "Glycogen synthase kinase-3 beta (Homo sapiens) (UniProt P49841)", "sequence (P49841 whole entry, looked up)": "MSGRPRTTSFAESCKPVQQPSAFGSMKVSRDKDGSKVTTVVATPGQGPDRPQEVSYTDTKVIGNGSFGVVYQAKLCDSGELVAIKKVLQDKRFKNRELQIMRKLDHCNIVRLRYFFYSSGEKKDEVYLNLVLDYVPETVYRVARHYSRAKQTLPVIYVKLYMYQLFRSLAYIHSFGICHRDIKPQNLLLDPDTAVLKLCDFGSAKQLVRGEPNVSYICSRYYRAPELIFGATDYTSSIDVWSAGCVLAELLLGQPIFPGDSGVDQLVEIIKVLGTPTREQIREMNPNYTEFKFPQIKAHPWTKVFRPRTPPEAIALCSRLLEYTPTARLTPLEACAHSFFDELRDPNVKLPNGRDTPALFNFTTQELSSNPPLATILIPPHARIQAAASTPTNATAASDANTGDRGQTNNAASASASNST", "experiment": "Inhibition of GSK3-beta at 10 uM"}, "[36]": {"molecular_target": "MAP kinase-activated protein kinase 5 (Homo sapiens) (UniProt Q8IW41)", "sequence (Q8IW41 whole entry)": "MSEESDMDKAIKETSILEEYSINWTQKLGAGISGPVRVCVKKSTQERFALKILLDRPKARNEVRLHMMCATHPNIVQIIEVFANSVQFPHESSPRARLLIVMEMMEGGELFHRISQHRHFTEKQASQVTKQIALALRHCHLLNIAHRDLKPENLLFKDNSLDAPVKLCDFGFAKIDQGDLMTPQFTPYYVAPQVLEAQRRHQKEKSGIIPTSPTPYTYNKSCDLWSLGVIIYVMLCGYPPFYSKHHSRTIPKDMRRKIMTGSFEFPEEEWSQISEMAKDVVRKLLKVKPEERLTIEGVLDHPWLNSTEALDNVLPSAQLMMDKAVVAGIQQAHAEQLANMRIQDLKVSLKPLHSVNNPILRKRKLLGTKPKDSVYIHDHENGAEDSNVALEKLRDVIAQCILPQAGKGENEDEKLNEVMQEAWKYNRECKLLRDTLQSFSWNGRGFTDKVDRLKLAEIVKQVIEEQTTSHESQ", "experiment": "Inhibition of PRAK at 10 uM"}, "[37]": {"molecular_target": "Protein kinase C beta type (Homo sapiens) (UniProt P05771)", "sequence (P05771 2-671 limits assumed)": "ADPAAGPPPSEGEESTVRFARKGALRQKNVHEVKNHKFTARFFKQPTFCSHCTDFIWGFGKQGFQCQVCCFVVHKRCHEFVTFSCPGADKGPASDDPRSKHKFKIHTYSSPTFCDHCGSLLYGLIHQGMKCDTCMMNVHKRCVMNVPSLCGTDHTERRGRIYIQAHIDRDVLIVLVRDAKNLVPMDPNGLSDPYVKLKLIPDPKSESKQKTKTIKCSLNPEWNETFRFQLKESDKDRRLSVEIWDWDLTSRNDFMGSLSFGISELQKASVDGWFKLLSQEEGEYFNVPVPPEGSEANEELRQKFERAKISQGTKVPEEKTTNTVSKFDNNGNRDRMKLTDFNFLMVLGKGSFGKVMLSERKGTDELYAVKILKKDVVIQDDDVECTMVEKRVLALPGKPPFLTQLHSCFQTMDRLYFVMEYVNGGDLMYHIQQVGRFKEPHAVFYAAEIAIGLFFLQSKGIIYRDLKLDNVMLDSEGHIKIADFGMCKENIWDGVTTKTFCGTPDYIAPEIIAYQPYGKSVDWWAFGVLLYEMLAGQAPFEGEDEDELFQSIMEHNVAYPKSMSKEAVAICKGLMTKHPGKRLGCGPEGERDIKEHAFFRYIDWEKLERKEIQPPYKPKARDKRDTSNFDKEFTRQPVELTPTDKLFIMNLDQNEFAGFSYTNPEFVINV", "experiment": "Inhibition of PKCbeta2 at 10 uM"}}, "note": "Calls of active or inactive are those of the source. No cut-off for these calls is given here.", "data": [{"smiles": "NCCN1C(=O)S/C(=C\\CCC2CCCCC2)C1=O", "values": [{"measurement": "Activity", "setting": "[1]", "result": "Active"}, {"measurement": "inhibition", "setting": "[2]", "result": 4, "unit": "%"}, {"measurement": "Activity", "setting": "[3]", "result": 2.4, "unit": "%"}, {"measurement": "Activity", "setting": "[4]", "result": 49.9, "unit": "%"}, {"measurement": "viability at 20 µM", "setting": "[5]", "result": 5.1, "unit": "%"}, {"measurement": "Activity", "setting": "[6]", "result": "Active"}, {"measurement": "inhibition", "setting": "[7]", "result": "Active"}, {"measurement": "inhibition", "setting": "[8]", "result": 3, "unit": "%"}, {"measurement": "viability at 3 µM", "setting": "[9]", "result": 90.1, "unit": "%"}, {"measurement": "inhibition", "setting": "[10]", "result": 11, "unit": "%"}, {"measurement": "Activity", "setting": "[11]", "result": 11, "unit": "%"}, {"measurement": "inhibition", "setting": "[12]", "result": -1, "unit": "%"}, {"measurement": "inhibition", "setting": "[13]", "result": 38, "unit": "%"}, {"measurement": "Activity", "setting": "[14]", "result": 5.2, "unit": "%"}, {"measurement": "inhibition", "setting": "[15]", "result": 6, "unit": "%"}, {"measurement": "Activity", "setting": "[16]", "result": 40.9, "unit": "%"}, {"measurement": "inhibition", "setting": "[17]", "result": 12, "unit": "%"}, {"measurement": "inhibition", "setting": "[18]", "result": 3, "unit": "%"}, {"measurement": "inhibition", "setting": "[19]", "result": 6, "unit": "%"}, {"measurement": "inhibition", "setting": "[20]", "result": -8, "unit": "%"}, {"measurement": "viability at 10 µM", "setting": "[21]", "result": 40.2, "unit": "%"}, {"measurement": "Activity", "setting": "[22]", "result": 3.5, "unit": "%"}, {"measurement": "growth inhibition (GI)", "setting": "[23]", "result": "Active"}, {"measurement": "inhibition", "setting": "[24]", "result": "Active"}, {"measurement": "Activity", "setting": "[25]", "result": 14.2, "unit": "%"}, {"measurement": "inhibition", "setting": "[26]", "result": -5, "unit": "%"}, {"measurement": "inhibition", "setting": "[27]", "result": 10, "unit": "%"}, {"measurement": "inhibition", "setting": "[28]", "result": 76, "unit": "%"}, {"measurement": "inhibition", "setting": "[29]", "result": -3, "unit": "%"}, {"measurement": "Activity", "setting": "[30]", "result": 2.1, "unit": "%"}, {"measurement": "inhibition", "setting": "[31]", "result": -4, "unit": "%"}, {"measurement": "Activity", "setting": "[32]", "result": 23.8, "unit": "%"}, {"measurement": "inhibition", "setting": "[33]", "result": 0, "unit": "%"}, {"measurement": "inhibition", "setting": "[34]", "result": 45, "unit": "%"}, {"measurement": "inhibition", "setting": "[35]", "result": 0, "unit": "%"}, {"measurement": "inhibition", "setting": "[36]", "result": 4, "unit": "%"}, {"measurement": "inhibition", "setting": "[37]", "result": 16, "unit": "%"}]}]}
